What was measured:
[1] = system: Rattus norvegicus; test: Hypotensive activity in normotensive Wistar rat assessed as reduction of systolic blood pressure at 0.1 to 5 mg/kg, iv; format: functional, Artery; design: scale not given: the % may be the effect or the level left; conditions: dose mg/kg 0.1-5
Method in brief: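 Male normotensive Wistar rats were anaesthetised with thiopental 75 mg/kg ip. The right carotid artery was cannulated with heparinised saline for pressure recording. After 5 min of stabilisation, compound was injected into the tail vein at 1 mL/kg. Systolic and diastolic pressure were followed up to 60 min. Data are means ± SEM of 5–6 rats, analysed by one-way ANOVA.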

[2] = system: Rattus norvegicus; test: Cardiotoxicity in Wistar rat assessed as hear beats per min at 10 mg/kg, iv after 15 mins by ECG analysis; format: toxicity, organism-based; design: dose 10 mg/kg, route intravenous; conditions: in vivo, 0.25 h
Method in brief: (§1)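 Male normotensive Wistar rats, 170–350 g, six per group. Compound given iv at a constant volume of 1 mL/kg. ECG was recorded just before dosing and at 1, 5 and 15 min after. PQ, QRS and QT intervals and heart rate were read from the trace. Groups were compared by one-way ANOVA.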

[3] = system: Rattus norvegicus; test: Cardiotoxicity in Wistar rat assessed as QT interval at 10 mg/kg, iv after 15 mins by ECG analysis; format: toxicity, organism-based; design: dose 10 mg/kg, route intravenous; conditions: in vivo, 0.25 h; method in brief: as §1
[4] = system: Rattus norvegicus; test: Cardiotoxicity in Wistar rat assessed as QRS interval at 10 mg/kg, iv after 15 mins by ECG analysis; format: toxicity, organism-based; design: dose 10 mg/kg, route intravenous; conditions: in vivo, 0.25 h; method in brief: as §1
[5] = system: Rattus norvegicus; test: Cardiotoxicity in Wistar rat assessed as PQ interval at 10 mg/kg, iv after 15 mins by ECG analysis; format: toxicity, organism-based; design: dose 10 mg/kg, route intravenous; conditions: in vivo, 0.25 h; method in brief: as §1
[6] = system: Rattus norvegicus; test: Cardiotoxicity in Wistar rat assessed as hear beats per min at 10 mg/kg, iv after 10 mins by ECG analysis; format: toxicity, organism-based; design: dose 10 mg/kg, route intravenous; conditions: in vivo
[7] = system: Rattus norvegicus; test: Cardiotoxicity in Wistar rat assessed as QT interval at 10 mg/kg, iv after 10 mins by ECG analysis; format: toxicity, organism-based; design: dose 10 mg/kg, route intravenous; conditions: in vivo
[8] = system: Rattus norvegicus; test: Cardiotoxicity in Wistar rat assessed as QRS interval at 10 mg/kg, iv after 10 mins by ECG analysis; format: toxicity, organism-based; design: dose 10 mg/kg, route intravenous; conditions: in vivo
[9] = system: Rattus norvegicus; test: Cardiotoxicity in Wistar rat assessed as PQ interval at 10 mg/kg, iv after 10 mins by ECG analysis; format: toxicity, organism-based; design: dose 10 mg/kg, route intravenous; conditions: in vivo
[10] = system: Rattus norvegicus; test: Cardiotoxicity in Wistar rat assessed as hear beats per min at 10 mg/kg, iv after 5 mins by ECG analysis; format: toxicity, organism-based; design: dose 10 mg/kg, route intravenous; conditions: in vivo; method in brief: as §1
[11] = system: Rattus norvegicus; test: Cardiotoxicity in Wistar rat assessed as QT interval at 10 mg/kg, iv after 5 mins by ECG analysis; format: toxicity, organism-based; design: dose 10 mg/kg, route intravenous; conditions: in vivo; method in brief: as §1
[12] = system: Rattus norvegicus; test: Cardiotoxicity in Wistar rat assessed as QRS interval at 10 mg/kg, iv after 5 mins by ECG analysis; format: toxicity, organism-based; design: dose 10 mg/kg, route intravenous; conditions: in vivo; method in brief: as §1
[13] = system: Rattus norvegicus; test: Cardiotoxicity in Wistar rat assessed as PQ interval at 10 mg/kg, iv after 5 mins by ECG analysis; format: toxicity, organism-based; design: dose 10 mg/kg, route intravenous; conditions: in vivo; method in brief: as §1
[14] = target: T1, Adrenergic receptor alpha-1 (Rattus norvegicus, UniProt P15823+P23944+P43140); test: Displacement of [3H]-prazosin from alpha1-adrenergic receptor in rat cerebral cortex by liquid scintillation counting; format: tissue-based
T1 sequence (P15823 whole entry): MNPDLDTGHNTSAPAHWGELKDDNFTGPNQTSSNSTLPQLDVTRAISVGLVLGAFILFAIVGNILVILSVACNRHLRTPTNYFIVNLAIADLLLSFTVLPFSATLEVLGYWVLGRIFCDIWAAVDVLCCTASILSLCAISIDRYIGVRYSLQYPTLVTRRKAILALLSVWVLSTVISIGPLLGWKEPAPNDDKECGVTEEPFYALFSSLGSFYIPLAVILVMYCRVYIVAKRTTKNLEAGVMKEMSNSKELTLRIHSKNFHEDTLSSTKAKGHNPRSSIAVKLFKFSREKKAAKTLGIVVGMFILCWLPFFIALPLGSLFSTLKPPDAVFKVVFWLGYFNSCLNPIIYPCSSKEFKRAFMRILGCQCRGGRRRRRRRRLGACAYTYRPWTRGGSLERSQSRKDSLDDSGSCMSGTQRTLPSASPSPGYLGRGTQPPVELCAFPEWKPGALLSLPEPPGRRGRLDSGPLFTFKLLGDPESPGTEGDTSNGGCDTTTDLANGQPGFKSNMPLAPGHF
T1 sequence (P23944 whole entry): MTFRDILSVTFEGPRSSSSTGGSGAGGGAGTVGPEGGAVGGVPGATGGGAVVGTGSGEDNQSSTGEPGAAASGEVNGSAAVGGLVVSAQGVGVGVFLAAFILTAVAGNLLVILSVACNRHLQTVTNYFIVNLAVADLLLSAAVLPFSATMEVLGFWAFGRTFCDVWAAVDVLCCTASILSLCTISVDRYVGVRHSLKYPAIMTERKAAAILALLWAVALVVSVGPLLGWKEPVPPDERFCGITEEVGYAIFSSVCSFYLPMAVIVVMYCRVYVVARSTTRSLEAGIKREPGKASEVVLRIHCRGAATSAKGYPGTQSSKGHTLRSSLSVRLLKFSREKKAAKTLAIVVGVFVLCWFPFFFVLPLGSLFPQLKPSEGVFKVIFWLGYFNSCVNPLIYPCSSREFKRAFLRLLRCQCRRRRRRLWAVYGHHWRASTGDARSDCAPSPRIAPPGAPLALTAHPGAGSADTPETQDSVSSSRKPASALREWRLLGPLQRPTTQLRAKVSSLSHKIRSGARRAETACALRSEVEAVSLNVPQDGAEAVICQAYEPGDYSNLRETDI
T1 sequence (P43140 whole entry): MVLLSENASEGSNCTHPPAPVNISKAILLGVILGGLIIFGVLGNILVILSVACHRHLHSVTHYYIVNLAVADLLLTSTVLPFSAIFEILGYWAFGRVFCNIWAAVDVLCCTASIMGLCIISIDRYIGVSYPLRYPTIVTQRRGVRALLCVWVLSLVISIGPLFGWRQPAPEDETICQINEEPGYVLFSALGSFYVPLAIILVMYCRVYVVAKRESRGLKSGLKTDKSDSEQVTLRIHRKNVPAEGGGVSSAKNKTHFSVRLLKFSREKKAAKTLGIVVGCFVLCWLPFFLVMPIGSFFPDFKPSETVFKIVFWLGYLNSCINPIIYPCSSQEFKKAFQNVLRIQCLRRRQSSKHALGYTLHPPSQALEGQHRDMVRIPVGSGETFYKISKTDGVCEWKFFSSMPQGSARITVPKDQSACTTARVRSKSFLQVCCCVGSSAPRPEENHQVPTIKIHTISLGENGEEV
Method in brief: (§2)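 Rat cerebral cortex was homogenised in ice-cold 50 mM Tris-HCl pH 7.6 and spun at 20,000 g for 20 min at 0–4 °C, then washed once. Radioligands: [3H]prazosin 0.2 nM for α1, [3H]clonidine 2 nM for α2, [3H]CGP-12177 0.2 nM for β1. Test compounds were run at 7–8 concentrations from 10^-11 to 10^-4 M. Nonspecific binding was defined with phentolamine (α1), clonidine (α2) or propranolol (β1). Counting was by liquid scintillation, in duplicate. Ki was derived by Cheng–Prusoff from 2–3 experiments.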

[15] = Displacement of [3H]CGP-12177 from beta1-adrenergic receptor in rat cerebral cortex by liquid scintillation counting; format: tissue-based; method in brief: as §2
[16] = target: T2, Adrenergic receptor alpha-2 (Rattus norvegicus, UniProt P22086+P19328+P22909); test: Displacement of [3H]clonidine from alpha2-adrenergic receptor in rat cerebral cortex by liquid scintillation counting; format: tissue-based; method in brief: as §2
T2 sequence (P22086 whole entry): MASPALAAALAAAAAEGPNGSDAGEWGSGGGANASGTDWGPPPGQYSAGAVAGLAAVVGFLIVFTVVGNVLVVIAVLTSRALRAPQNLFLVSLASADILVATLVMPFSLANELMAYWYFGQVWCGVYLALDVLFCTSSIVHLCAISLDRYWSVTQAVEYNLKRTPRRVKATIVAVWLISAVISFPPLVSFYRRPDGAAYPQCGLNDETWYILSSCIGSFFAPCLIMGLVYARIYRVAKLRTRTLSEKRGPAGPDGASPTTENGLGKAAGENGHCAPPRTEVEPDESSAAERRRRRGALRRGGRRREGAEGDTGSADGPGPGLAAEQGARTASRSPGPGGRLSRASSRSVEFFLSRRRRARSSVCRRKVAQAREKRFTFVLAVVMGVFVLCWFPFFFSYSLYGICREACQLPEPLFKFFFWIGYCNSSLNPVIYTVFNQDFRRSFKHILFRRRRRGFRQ
T2 sequence (P19328 whole entry): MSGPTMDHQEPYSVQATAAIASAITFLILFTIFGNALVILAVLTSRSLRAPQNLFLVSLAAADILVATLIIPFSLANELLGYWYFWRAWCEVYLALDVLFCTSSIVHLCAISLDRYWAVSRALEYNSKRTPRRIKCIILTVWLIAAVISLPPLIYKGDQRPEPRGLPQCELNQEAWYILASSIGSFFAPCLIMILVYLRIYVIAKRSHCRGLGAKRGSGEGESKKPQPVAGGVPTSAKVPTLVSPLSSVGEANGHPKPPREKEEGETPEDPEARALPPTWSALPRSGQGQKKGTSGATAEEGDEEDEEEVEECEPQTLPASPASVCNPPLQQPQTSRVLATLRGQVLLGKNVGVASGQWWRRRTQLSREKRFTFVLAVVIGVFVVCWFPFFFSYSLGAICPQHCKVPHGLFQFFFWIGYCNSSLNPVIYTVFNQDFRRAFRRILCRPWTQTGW
T2 sequence (P22909 whole entry): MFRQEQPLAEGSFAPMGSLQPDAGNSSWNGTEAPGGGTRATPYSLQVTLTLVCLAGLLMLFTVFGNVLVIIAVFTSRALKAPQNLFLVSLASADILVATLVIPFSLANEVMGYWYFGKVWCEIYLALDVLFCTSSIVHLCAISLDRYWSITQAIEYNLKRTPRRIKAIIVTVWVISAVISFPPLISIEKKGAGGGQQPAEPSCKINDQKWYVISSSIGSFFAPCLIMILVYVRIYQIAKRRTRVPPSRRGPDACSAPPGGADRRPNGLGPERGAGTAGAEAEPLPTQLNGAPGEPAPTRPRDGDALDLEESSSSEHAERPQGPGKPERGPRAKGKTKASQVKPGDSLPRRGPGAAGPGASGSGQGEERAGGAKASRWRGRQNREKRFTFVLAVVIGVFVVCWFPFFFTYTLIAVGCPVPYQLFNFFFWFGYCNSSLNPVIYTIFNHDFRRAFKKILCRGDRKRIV

[17] = system: Rattus norvegicus; test: Antiarrhythmic activity in iv dosed Wistar rat adrenaline-induced arrhythmia model assessed as reduction of heart-rhythm disturbance administered 15 mins adrenaline-challenge; format: functional; conditions: 0.25 h
Method in brief: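 Anaesthetised male Wistar rats (thiopental 75 mg/kg ip). Test compound iv at 1 mL/kg, given 15 min before adrenaline 20 µg/kg iv. Activity means no premature beats and inhibition of arrhythmia, judged against a control group. There were three dose groups of six rats. ED50 with confidence limits was calculated by the Litchfield–Wilcoxon method.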

`CC(C)NCC(O)COc1ccc2c(=O)c3ccccc3oc2c1` (centres undefined) showed an Activity [1] of 7%.
With `COc1ccc(N2CCN(CCCOc3cccc4c(=O)c5ccccc5oc34)CC2)cc1.Cl` the Activity [2] was 311.4 bpm, the Activity [3] was 82.4 ms and the Activity [4] was 24.2 ms. The Activity [5] was 43.7 ms, the Activity [6] was 317.4 bpm and the Activity [7] was 80.2 ms. For the same molecule, the Activity [8] was 23.6 ms, the Activity [9] was 43.7 ms and the Activity [10] was 323 bpm. The Activity [11] was 79.4 ms, the Activity [12] was 22.8 ms and the Activity [13] was 43.5 ms. The Ki [14] was 1.1 µM and the Ki [15] was 31.6 µM.
`COc1ccccc1N1CCN(CCCOc2cccc3c(=O)c4ccc(Cl)cc4oc23)CC1.Cl` gave a Ki [16] of 5.5 µM, a Ki [14] of 0.082 µM and a Ki [15] of 4.5 µM.
In the case of `COc1ccccc1OCCNCC(O)COc1cccc2[nH]c3ccccc3c12` (centres undefined) [CARVEDILOL], the ED50 [17] is reported as 0.25 mg/kg.

Reference: ChEMBL document CHEMBL2311390, “Synthesis and preliminary evaluation of pharmacological properties of some piperazine derivatives of xanthone” (Bioorg Med Chem, 2013)
